This excerpt belongs to a sample that is enriched for hits.
HSF1 inhib = HSF1 inhibition. NIH3T3-HGL HSE-luciferase, MG132-induced, luminescence 8 h; active compounds read low. activity change, negative = inhibition, % at 7.5 µM (by protocol). 300,000 tested, 0.77% active. AID 2098;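 active = more than half of replicate wells show activity change below -50%, luminescence cut by over half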;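 also: luciferase reports HSF-1 transcriptional activity via heat shock element; 0% = median of DMSO wells and -100% = zero luminescence signal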
T cruzi repl = blocks replication of Trypanosoma cruzi; T. cruzi beta-gal in NIH3T3, luminescence, 90 h; inhibition, % (no concentration beside the values); 300,000 tested, 1.4% active; AID 1885;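 active = mean inhibition across valid replicates above about 55%, limit read from the data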;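 also: signal also drops with host cell toxicity which is not excluded here; 0% = plate median of DMSO wells and 100% = zero luminescence signal; higher percent means less beta-gal luminescence so fewer parasites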
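System: mouse NIH/3T3 fibroblasts infected with β-gal-expressing T. cruzi Tulahuen C4 / Input: NIH/3T3 cells, 5,000 per well / Buffer or medium: Low-serum DMEM with 2% FBS / Probe or stimulus: 5000 reporter trypomastigotes per well / Schedule: ≥90 h infection period, 3 h prior cell attachment / Measured by: GalScreen luminescence, 60 min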
HSF-1 act = increases HSF-1 driven luciferase reporter signal | NIH3T3-HGL HSF-1 luciferase reporter, MG132, 8 h; 100% = twice DMSO control signal | activation, % at 9 µM | 300,000 tested, 1.7% active;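 active = mean replicate activation of at least 50% with a set share of replicates each reaching 50%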;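 also: 0% = median of the neutral control wells and 100% = twice that signal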
Hsp70 activator = Hsp70 transcriptional activation, primary screen; HeLa Hsp70 promoter luciferase reporter, luminescence; scaled: vehicle 0, proteasome-inhibitor control 100%; activation, % at 10 µM; 200,000 tested, 0.04% active; AID 1203;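 active = activation above the mean across all tested compounds plus 3 SD, cutoff set per campaign, cut at about 5.5% in these data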;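 also: 100% = MG132 at 30 µM as the positive control and 0% = DMSO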
L major viab = Leishmania major promastigote growth inhibition; inhibition, % at 10 µM; Leishmania major promastigotes, resazurin fluorescence viability; 200,000 tested, 9% active; AID 1063; in the data active = inhibition above about 50%;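 also: promastigotes grown with compound for 44 hours at 28 °C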
Active calls of the source: *; ? = inconclusive; · = not tested or not shown.

SMILES	HSF1 inhib	T cruzi repl	HSF-1 act	Hsp70 activator	L major viab
CC1CC(C)CN(CC(O)COc2ccc3c(c2)CCC3)C1 (stereo not given)	2	-9	7	0	89*
Cc1ccn2c(Nc3ccccc3C)c(-c3ccncc3)nc2c1	-3	61*	-14	0	86*
COc1ccc(-n2nc([N+](=O)[O-])c(=NCCc3ccc(Cl)cc3)n2O)cc1	10	67*	29	0	26
COc1cccc(CNC(=O)c2cccc(Br)c2)c1	1	-24	26	0	54*
CC1CC(C)CN(C(=O)c2ccc3c(c2NCCO)C(=O)c2ccccc2C3=O)C1 (stereo not given)	-6	5	12	0	99*
Cc1cc(C(=O)N(C)CC(=O)Nc2ccc(F)c(F)c2F)no1	-2	-10	-11	·	·
CCOC(=O)Cc1cnc(NC(=O)CSc2nc(C(C)C)cc(=O)[nH]2)s1	-6	-4	3	·	·
OC(c1ccccc1)(c1ccccc1)c1ccn[nH]1	-1	3	-4	·	·
CCN(CC)C(=O)COc1coc(CN2CCN(c3ccc(F)cc3)CC2)cc1=O	-62*	1	-69	·	·
COc1cccc(CNc2cccc3cccnc23)c1O	37	13	76*	0	-2
Cn1c(=O)n(C)c2cc(/C=N/NC(N)=S)ccc21	8	-8	-4	0	0
CCN(CC(=O)Nc1ccc(NC(C)=O)cc1)C(=O)CCCc1nc2ccccc2c(=O)[nH]1	2	-3	4	·	·
NC(C(=O)O)C1ON=C(Cl)C1O (stereo not given)	-1	·	-1	·	·
O=C(c1ccc(Cl)cc1)C(Cn1cncn1)C(Sc1ccccc1)c1ccccc1 (stereo not given)	6	13	-7	0	92*
CCOc1nc(N=C(N)N)nc2c(C)cccc12	0	43	13	0	100*
O=C(NCc1ccc2c(c1)OCO2)c1n[nH]c(=O)c2ccccc12	-2	-4	-13	0	-3
COc1ccc(C2=NN(CN3C(=O)C(=O)c4ccccc43)C(c3ccc(OC)cc3)C2)cc1 (stereo not given)	20	-10	?	0	-5
CCN(CC)CCCNC(=O)c1cc2c(=O)n(CC)c3ccccc3c2s1	16	9	2	·	·
O=C(C1=C[C@H](C2CCCCC2)C[C@H](OCc2ccc(CO)cc2)O1)N1CCN(Cc2ccc3c(c2)OCO3)CC1	7	57*	-19	0	68*
COc1ccc(N2C(=O)CC(Sc3nnnn3-c3ccc(F)cc3)C2=O)cc1 (stereo not given)	40	23	70*	0	-3
OCCOCCN1CCN(C(=S)Nc2ccccc2)CC1	4	-13	10	0	-2
Cc1ccc(C(OCC(O)CNC(C)c2ccccc2)c2ccccc2)cc1 (stereo not given)	13	50	21	0	77*
Oc1c(C=Nc2ccccc2Cl)[nH]c2ccccc12	-33	-15	-46	·	·
O=C(CSc1ncc(-c2ccc(F)cc2)n1Cc1ccco1)Nc1ccc2c(c1)OCO2	7	5	35	0	60*
CCN=C1S/C(=C\c2ccc(-c3cccc(C(=O)O)c3)o2)C(=O)N1CC	-52*	-38	-57	0	6
SMILES	HSF1 inhib	T cruzi repl	HSF-1 act	Hsp70 activator	L major viab
O=C(OC(C(=O)Nc1ccc([N+](=O)[O-])cc1Br)c1ccccc1)c1ccccc1 (stereo not given)	9	29	3	0	100*
O=C1NC(=Nc2ccc(F)cc2)CS1	-3	-7	8	0	16
COCCNC(=O)CN(C(=O)CCC(=O)Nc1ccccn1)c1ccccc1F	·	-4	·	0	-3
O=C(NCc1ccccc1)C1(C(F)(F)F)C/C(=C/CCO)CCCO1 (stereo not given)	-6	-7	-6	·	·
Cc1cc(C)c(S(=O)(=O)c2ccccc2C)c(SCC(C)C)n1	-6	10	2	0	92*
CC1CCCN(CCSc2ccc(Cl)cc2)C1 (stereo not given)	-2	1	10	0	72*
COc1ccccc1N1CCN(Cc2ccc(OC)c(OC)c2OC)CC1	-3	16	-3	0	3
Cc1cc(C)cc(C(=O)Nc2cccc(NC(=O)c3ccco3)c2)c1	6	6	18	·	·
CN(CC(=O)NCc1ccco1)S(=O)(=O)c1ccc2c(c1)c(=O)n(C)c(=O)n2C	-1	-3	-4	·	·
CCN(CC)S(=O)(=O)c1cccc(-n2c(O)c(C=Nc3ccccc3C(=O)O)c3ccccc3c2=O)c1	-27	72*	-40	·	·
O=C(Cc1sc(Nc2ccccc2)nc1-c1ccccc1)NCc1ccccc1	21	10	60*	0	22
Cc1cc(C)cc(C(=O)NCC(=O)OC(C)C(=O)N(C)c2ccccc2)c1 (stereo not given)	0	-9	-3	0	2
Cc1nc2cc(-c3cccc(F)c3)nn2c(C)c1CCC(=O)NC(C)c1ccc2c(c1)OCCO2 (stereo not given)	2	37	1	0	97*
CC(=O)Nc1ccc(NC(=O)COC(=O)[C@@H](NC(=O)c2ccc(F)cc2)C(C)C)cc1	17	-5	62*	0	-3
CC(=O)N1CCN(c2ccc(NC(=O)c3ccc([N+](=O)[O-])cc3Cl)cc2)CC1	4	6	-6	·	·
COc1cccc2[nH]c3c(N4CC(C)CC(C)C4)ncnc3c12 (stereo not given)	6	57*	20	0	100*
CCCCOP(=O)(OCCCC)C1(NS(=O)(=O)c2ccccc2)C=CC(=O)c2ccccc21 (stereo not given)	17	0	16	0	100*
COc1cccc(NC(=O)CSc2nnc3ccc(-c4ccccn4)nn23)c1	5	-10	20	·	·
CCn1ccnc1CN(C)C(=O)c1cc(COc2ccc(OC)c3ccccc23)on1	3	12	11	·	·
Cc1ccc(C)c(CNC(=O)Nc2ccccc2)c1	26	4	57*	·	·
Cn1c(=O)c2c(nc(SCCN3CCCCC3)n2Cc2ccc(Cl)cc2)n(C)c1=O	4	42	3	0	90*
O=c1ccc(-c2ccc(S(=O)(=O)N3CCCCC3)o2)n[nH]1	-6	-15	-12	·	·
O=C(CCCn1cnc([N+](=O)[O-])n1)Nc1ccc(Cl)c(Cl)c1	2	82*	-3	0	97*
c1ccc(Nc2nc(N3CCCCC3)nc(N3CCNCC3)n2)cc1	1	30	-17	0	100*
CC(NC(=O)Nc1ccccc1)C(c1cccs1)N1CCOCC1 (stereo not given)	-2	6	-3	0	-1
O=C1CCCC(=O)C1=C1SCCCS1	-9	-29	-5	0	-4
Cc1ccc(NC(=O)c2cccc3c2C(=O)N(C2CCCCC2)C3)c(Cl)c1	-1	32	-7	·	·
Cc1nc(C)c(-c2csc(Nc3ccc(F)cc3)n2)s1	40	1	65*	0	39
CCN(CC)CCOc1ccc2nc(N(C)C)sc2c1	8	3	1	0	36
N=c1c2c(n(Cc3ccc(F)cc3)c3c1CCC3)CCC2	-13	51	2	0	100*

From PubChem BioAssay
